Measurements: PMC6839502 (Journal of Alzheimer's Disease, 2019)
Values joined by “and” are separate entries in the source; they are usually repeats but may differ in a detail not shown here. Equal entries are not always repeated. “Also recorded” adds a separate entry of the source.

How the values were obtained:
dogs = conditions: long-term toxicology / chronic dosing for up to 9 months; cited from earlier work
CSF Aβ1–40 and Aβ1–42 = assay: Population PK/PD model of CSF Aβ1–40 and Aβ1–42; parameters: species or system human; conditions: in approximately 50% of subjects, simulated
Procedure, shortened: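 Population PK/PD model built on pooled data from both studies: CSF Aβ at baseline plus one steady-state trough value. Indirect-response model in which plasma drug concentration lowers the Aβ production rate. Population PK parameters were fixed. CSF turnover rates were fixed at 0.084/h (Aβ1–40) and 0.12/h (Aβ1–42), taken from a separate serial-CSF study.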

BACE1 over BACE 2 = conditions: radioligand binding assay; cited from earlier work
plasma Aβ fragments = assay: Plasma Aβ fragments after single and multiple doses; assay type: in vivo, human; conditions: 275 mg, on Day 1
Procedure, shortened: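 Healthy adults, oral QD dosing versus placebo, Part B. Pre-dose blood was drawn on Days 1, 2, 4, 7, 10, and 14. Plasma Aβ1–40 was measured by DELFIA (LLOQ 12.1 pg/mL). Log change from baseline was analysed by mixed-model repeated measures: treatment, time, and their interaction as fixed effects, subject as random effect, and log baseline as covariate. Results were expressed as placebo-adjusted reduction.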

Aβ40 and Aβ42 = conditions: animal studies, subcutaneous administration; cited from earlier work
[1] = ECG QTcF change in SAD and MAD studies; assay type: in vivo, human
CSF Aβ fragments = assay: CSF Aβ fragments, sAβPPα and sAβPPβ after multiple doses; assay type: in vivo, human; conditions: healthy adults
Procedure, shortened: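 Healthy adults (18–55 y), randomized double-blind placebo-controlled, oral QD for 14 days, fasted on Days 1, 7, and 14. Lumbar-puncture CSF was taken on Day –3 (B8271004) or Day 0 (B8271001) and on Day 15, 24 h post last dose. Total Aβ was measured by DELFIA (LLOQ 391.0 pg/mL). Ln change from baseline was analysed by ANCOVA with treatment as a fixed effect and ln baseline as covariate, then converted to percent change versus pooled placebo with 2-sided 80% CI.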

pigmented C57BL/6J mice = conditions: long-term toxicology studies / 3 weeks of treatment in pigmented C57BL/6J mice; cited from earlier work
[2] = Safety and tolerability in study B8271007; assay type: in vivo, human; conditions: 100 mg QD

For `C[C@H]1C[C@H]2CSC(N)=N[C@@]2(c2nc(NC(=O)c3ccc(OC(F)F)cn3)cs2)CO1` [PF-06751979], the “Hair color (pigmentation) change” value (dogs) is given as “did not reveal any evidence of hair color change; also recorded: did not reveal pigmentation changes”, the “Predicted average reduction of CSF Aβ1–40 and Aβ1–42 at steady state” value (“Predicted average reduction” below) (CSF Aβ1–40 and Aβ1–42; 30 mg QD) is given as “approximately 60%” and the “Predicted average reduction” value (CSF Aβ1–40 and Aβ1–42; 75 mg QD) is given as ~80%. The “Predicted average reduction” value (CSF Aβ1–40 and Aβ1–42; 110 mg QD) was ~85%, the “Selectivity for BACE1 over BACE2” value (BACE1 over BACE 2) was 26.6 fold and the “Maximum observed placebo-adjusted reduction in plasma Aβ1–40, multiple doses” value (plasma Aβ fragments) was 88.3%. For the same molecule, the “Aβ40 and Aβ42 in the brain and CSF” value (Aβ40 and Aβ42) was “robust reductions”, the “Maximum placebo-adjusted mean QTcF change from baseline” value ([1]; 275 mg QD for 14 days, 90% CI: 4.5, 21.1) was 12.8 ms and the “Maximum placebo-adjusted mean QTcF change from baseline” value ([1]; single dose 540 mg, 90% CI: 7.6, 22.2) was 14.9 ms. For the same molecule, the “CSF Aβ1–38 percent change from baseline to Day 15 (2-sided 80% CI)” value (“CSF Aβ1–38 percent change … (2-sided 80% CI)” for short) (CSF Aβ fragments; 50 mg QD 14 days, B8271001) was “–58.4 (–61.34, –55.28) %”, the “CSF Aβ1–40 percent change from baseline to Day 15 (2-sided 80% CI)” value (“CSF Aβ1–40 percent change … (2-sided 80% CI)” for short) (CSF Aβ fragments; 50 mg QD 14 days, B8271001) was “–70.2 (–74.20, –65.52) %” and the “CSF Aβ1–40 placebo-adjusted percent change from baseline to Day 15 (2-sided 80% CI)” value (CSF Aβ fragments; 50 mg QD 14 days, B8271001) was “–68.1 (–75.87, –57.86) %”. For the same molecule, the “CSF Aβ1–42 percent change from baseline to Day 15 (2-sided 80% CI)” value (“CSF Aβ1–42 percent change … (2-sided 80% CI)” for short) (CSF Aβ fragments; 50 mg QD 14 days, B8271001) was “–71.9 (–74.97, –68.57) %”, the “CSF Aβ total percent change from baseline to Day 15 (2-sided 80% CI)” value (“CSF Aβ total percent change … (2-sided 80% CI)” for short) (CSF Aβ fragments; 50 mg QD 14 days, B8271001) was “–64.0 (–66.62, –61.25) %” and the “CSF Aβx-38 percent change from baseline to Day 15 (2-sided 80% CI)” value (shortened to “CSF Aβx-38 percent change … (2-sided 80% CI)”) (CSF Aβ fragments; 50 mg QD 14 days, B8271001) was “–60.2 (–63.42, –56.67) %”. For the same molecule, the “CSF Aβx-40 percent change from baseline to Day 15 (2-sided 80% CI)” value (from here on “CSF Aβx-40 percent change … (2-sided 80% CI)”) (CSF Aβ fragments; 50 mg QD 14 days, B8271001) was “–60.4 (–63.71, –56.76) %”, the “CSF Aβx-42 percent change from baseline to Day 15 (2-sided 80% CI)” value (“CSF Aβx-42 percent change … (2-sided 80% CI)” for short) (CSF Aβ fragments; 50 mg QD 14 days, B8271001) was “–64.3 (–67.21, –61.11) %” and the “CSF sAβPPα percent change from baseline to Day 15 (2-sided 80% CI)” value (“CSF sAβPPα percent change … (2-sided 80% CI)” for short) (CSF Aβ fragments; 50 mg QD 14 days, B8271001) was 48.4 (38.56, 58.98) %. The “CSF sAβPPβ percent change from baseline to Day 15 (2-sided 80% CI)” value (“CSF sAβPPβ percent change … (2-sided 80% CI)” for short) (CSF Aβ fragments; 50 mg QD 14 days, B8271001) was “–70.6 (–72.23, –68.93) %”, the “CSF Aβ1–38 percent change … (2-sided 80% CI)” value (CSF Aβ fragments; 125 mg QD 14 days, B8271004) was “–80.3 (–81.51, –79.06) %” and the “CSF Aβ1–40 percent change … (2-sided 80% CI)” value (CSF Aβ fragments; 125 mg QD 14 days, B8271004) was “–85.5 (–86.45, –84.38) %”. The “CSF Aβ1–40 placebo-adjusted percent change from baseline to Day 15 (2-sided 80% CI)” value (CSF Aβ fragments; 125 mg QD 14 days, B8271004) was “–83.8 (–85.65, –81.78) %”, the “CSF Aβ1–42 percent change … (2-sided 80% CI)” value (CSF Aβ fragments; 125 mg QD 14 days, B8271004) was “–86.4 (–87.40, –85.28) %” and the “CSF Aβ total percent change … (2-sided 80% CI)” value (CSF Aβ fragments; 125 mg QD 14 days, B8271004) was “–80.1 (–81.01, –79.18) %”. For the same molecule, the “CSF Aβx-38 percent change … (2-sided 80% CI)” value (CSF Aβ fragments; 125 mg QD 14 days, B8271004) was “–82.0 (–83.18, –80.74) %”, the “CSF Aβx-40 percent change … (2-sided 80% CI)” value (CSF Aβ fragments; 125 mg QD 14 days, B8271004) was “–81.0 (–82.16, –79.76) %” and the “CSF Aβx-42 percent change … (2-sided 80% CI)” value (CSF Aβ fragments; 125 mg QD 14 days, B8271004) was “–81.9 (–82.76, –80.91) %”. The “CSF sAβPPα percent change … (2-sided 80% CI)” value (CSF Aβ fragments; 125 mg QD 14 days, B8271004) was 58.7 (48.89, 69.05) %, the “CSF sAβPPβ percent change … (2-sided 80% CI)” value (CSF Aβ fragments; 125 mg QD 14 days, B8271004) was “–81.3 (–82.21, –80.27) %” and the “CSF Aβ1–38 percent change … (2-sided 80% CI)” value (CSF Aβ fragments; 275 mg QD 14 days, B8271004) was “–87.9 (–88.82, –86.98) %”. The “CSF Aβ1–40 percent change … (2-sided 80% CI)” value (CSF Aβ fragments; 275 mg QD 14 days, B8271004) was “–92.9 (–93.54, –92.25) %”, the “CSF Aβ1–40 placebo-adjusted percent change from baseline to Day 15 (2-sided 80% CI)” value (CSF Aβ fragments; 275 mg QD 14 days, B8271004) was “–92.1 (–93.15, –90.98) %” and the “CSF Aβ1–42 percent change … (2-sided 80% CI)” value (CSF Aβ fragments; 275 mg QD 14 days, B8271004) was “–93.6 (–94.22, –92.93) %”. The “CSF Aβ total percent change … (2-sided 80% CI)” value (CSF Aβ fragments; 275 mg QD 14 days, B8271004) was “–86.5 (–87.26, –85.74) %”, the “CSF Aβx-38 percent change … (2-sided 80% CI)” value (CSF Aβ fragments; 275 mg QD 14 days, B8271004) was “–90.1 (–90.91, –89.23) %” and the “CSF Aβx-40 percent change … (2-sided 80% CI)” value (CSF Aβ fragments; 275 mg QD 14 days, B8271004) was “–87.6 (–88.55, –86.62) %”. The “CSF Aβx-42 percent change … (2-sided 80% CI)” value (CSF Aβ fragments; 275 mg QD 14 days, B8271004) was “–86.6 (–87.43, –85.76) %”, the “CSF sAβPPα percent change … (2-sided 80% CI)” value (CSF Aβ fragments; 275 mg QD 14 days, B8271004) was 81.7 (67.79, 96.85) % and the “CSF sAβPPβ percent change … (2-sided 80% CI)” value (CSF Aβ fragments; 275 mg QD 14 days, B8271004) was “–84.3 (–85.28, –83.26) %”. The “Maximum observed (placebo-adjusted) reduction in CSF Aβ1–42” value (CSF Aβ fragments; 275 mg QD, 24 h after Day 14 dose) was ~93% and 92.9%, the “Hair color (pigmentation) change” value (pigmented C57BL/6J mice) was “not observed; also recorded: did not reveal pigmentation changes” and the “ALT elevation, one subject” value ([2]; period 2, Day 7) was 2.12 ×ULN. The “AST elevation, one subject” value ([2]; period 2, Day 7) was 1.23 ×ULN, the “AST peak, one subject” value ([2]; period 2, Day 12) was 1.75 ×ULN and the “ALT peak, one subject” value ([2]; period 2, Day 13) was 3.33 ×ULN.
